Source: PubChem BioAssay (several laboratories)
In the library only some 4.8% were active in any assay of this set; here they are far more common.
NF-kB expr up – activators of NF-kB expression in neurons, primary screen, cell-based, HTS; AID 1239, 2008; 1.6% of 190,000 active; fold change at 12.5 µM; human neuronal cells, NF-kB reporter expression; active compounds read high; in the data active means fold change above about 3.3
STAT1 act – STAT1 signaling activators, primary screen, cell-based, HTS, luciferase reporter. NIH 3T3 STAT1-luciferase reporter, IFN-gamma, luminescence; 100% = IFN-gamma alone, no compound. activation (% of control), % at 5.5 µM. 2.6% of 200,000 active;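 active means activation above the screen-wide mean activation plus 3 SD, cut at about 130% in these data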;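 further: raw ratio to IFN-gamma control signal so 100% means no change and 0% no light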
FLuc inh counter – firefly luciferase enzyme inhibitors, primary screen, artefact control for luciferase-based inhibitor screens, biochemical, luminescence, ATPLite. Luciferin 4-monooxygenase (Photinus pyralis), P08659. 10 min. inhibition, % at 10 µM. 1.5% of 200,000 active;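 active means inhibition above about 50% when tested at 10 µM, limit read from the data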
Target sequence (P08659 whole entry, looked up): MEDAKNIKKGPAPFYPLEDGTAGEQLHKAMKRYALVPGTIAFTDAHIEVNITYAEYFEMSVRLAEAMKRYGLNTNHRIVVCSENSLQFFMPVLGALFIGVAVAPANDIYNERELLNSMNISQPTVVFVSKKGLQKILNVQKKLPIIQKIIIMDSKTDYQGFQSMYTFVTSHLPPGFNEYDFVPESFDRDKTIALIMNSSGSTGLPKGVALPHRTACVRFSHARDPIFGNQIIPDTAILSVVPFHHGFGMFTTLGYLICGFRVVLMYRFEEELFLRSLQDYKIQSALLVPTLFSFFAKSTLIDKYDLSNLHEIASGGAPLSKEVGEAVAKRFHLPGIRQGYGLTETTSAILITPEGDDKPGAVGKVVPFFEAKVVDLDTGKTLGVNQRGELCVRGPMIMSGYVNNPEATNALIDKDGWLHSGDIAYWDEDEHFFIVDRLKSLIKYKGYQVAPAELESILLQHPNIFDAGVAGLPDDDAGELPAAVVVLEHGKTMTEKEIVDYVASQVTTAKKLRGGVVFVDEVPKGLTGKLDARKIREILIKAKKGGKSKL
APP 5UTR inh – inhibitors of APP translation via 5'UTR reporter, primary screen, APP 5'UTR luciferase, SH-SY5Y cells | SH-SY5Y APP 5'UTR-luciferase reporter, luminescence | inhibition, % at 2 µM | 0.82% of 190,000 active | AID 1285, 2008;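 active means inhibition above a set limit, derived from the sample mean plus 3 SD, cut at about 45% in these data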
FLuc act counter – FLuc activators, initial screening, artefact control for FLuc-dependent activation tests, biochemical, ATPlite luminescence | activation factor at 10 µM | ATPlite luciferase biochemical, 10 min; 0 = ATP-free wells, 1 = DMSO control | 200,000 tested, under 10 active | Luciferin 4-monooxygenase (Photinus pyralis), P08659 | AID 1027, 2008;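 active means luciferase activation factor, scaled between plate controls, of at least 2 with compound at 10 µM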
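System: luciferase plus luciferin reagent, cell-free; medium: PBS as buffer for the ATP substrate; dosing: test compounds dosed from 2 mM stocks in 100% DMSO; timing: 10 min post-reagent at room temperature; measured by: luminescence measurement of luciferase light output; evaluation: luciferase activation, seen as luminescence increase over controls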
APP 5'UTR act – activators of APP 5'UTR luciferase reporter, primary screen, SH-SY5Y cells; AID 1276, 2008; SH-SY5Y APP 5'UTR luciferase reporter, luminescence; zero percent = DMSO vehicle wells; activation, % at 2 µM; 1% of 190,000 active;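 active means activation above a set limit, based on mean plus 3 SD of controls, cut at about 140% in these data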
* hit, by the source's call.

`Cc1ccccc1NP(=O)(c1ccccc1)c1nc2ccccc2s1` (configuration not stated) gave NF-kB expr up 1.1, STAT1 act 96, FLuc inh counter -3, APP 5UTR inh -6, FLuc act counter 1 and APP 5'UTR act 6.
CN(c1ccc(C(=O)Nc2ccc3c(c2)OCCO3)cc1)S(C)(=O)=O was read as NF-kB expr up 2.6, STAT1 act 127, FLuc inh counter 56*, APP 5UTR inh -104, FLuc act counter 0.4 and APP 5'UTR act 104.
COc1cc(C(=O)Nc2cccc(-c3nc4cc(C)ccc4o3)c2)cc(OC)c1OC was read as NF-kB expr up 1.2, STAT1 act 108, FLuc inh counter 29, APP 5UTR inh -42, FLuc act counter 0.7 and APP 5'UTR act 42.
`O=C(CCCOc1ccccc1)NC1CCCc2ccccc21` (configuration not stated) gave NF-kB expr up 0.9, STAT1 act 99, FLuc inh counter -4, APP 5UTR inh 10, FLuc act counter 1 and APP 5'UTR act -10.
For COC(=O)C(NC(=O)CNS(=O)(=O)c1ccc(Br)cc1)c1ccccc1 (configuration not stated) the results were NF-kB expr up 1.1, STAT1 act 92, FLuc inh counter -2, APP 5UTR inh 3, FLuc act counter 1 and APP 5'UTR act -3.
`O=C(Nc1ccc(-c2cn3ccccc3n2)cc1)c1ccco1` gave NF-kB expr up 2.4, STAT1 act 144*, FLuc inh counter 86*, APP 5UTR inh -122, FLuc act counter 0.1 and APP 5'UTR act 122.
`CCn1nnc(NC(=O)c2sc3ccccc3c2Cl)n1` gave NF-kB expr up 2.5, STAT1 act 121, FLuc inh counter 67*, APP 5UTR inh -67, FLuc act counter 0.3 and APP 5'UTR act 67.
`CCC/C=N/NC(=O)c1[nH]c2c([N+](=O)[O-])cccc2c1C` gave NF-kB expr up 0.83, STAT1 act 73, FLuc inh counter -2, APP 5UTR inh 89*, FLuc act counter 1 and APP 5'UTR act -89.
Cc1cc(C)cc(C(=O)NC(=S)Nc2ccc3c(c2)OCCO3)c1 was read as NF-kB expr up 2.5, STAT1 act 110, FLuc inh counter 21, APP 5UTR inh -98, FLuc act counter 0.8 and APP 5'UTR act 98.
For CC(C)(C)OC(=O)N/N=C/c1c[nH]c2ccccc12 the results were NF-kB expr up 1.2, STAT1 act 118, FLuc inh counter 54*, APP 5UTR inh -14, FLuc act counter 0.5 and APP 5'UTR act 14.
Screening COc1ccc(S(=O)(=O)NC(CC(=O)NCCc2ccc(OC)c(OC)c2)C(C)C)cc1 (configuration not stated) returned NF-kB expr up 1.3, STAT1 act 97, FLuc inh counter -8, APP 5UTR inh -4, FLuc act counter 1.1 and APP 5'UTR act 4.
`CCc1ccc2c(c1)C1(NN=C(c3ccc(C)cc3)S1)C(=O)N2` (configuration not stated) gave NF-kB expr up 0.87, STAT1 act 102, FLuc inh counter 3, APP 5UTR inh -46, FLuc act counter 1 and APP 5'UTR act 46.
For CCOc1ccccc1NC(=O)c1cccc(NC(=O)c2ccco2)c1 the results were NF-kB expr up 0.88, STAT1 act 107, FLuc inh counter -7, APP 5UTR inh 91*, FLuc act counter 1.1 and APP 5'UTR act -91.
`COc1ccc(NC(=O)Cn2c(=O)n(CC(=O)NCc3ccco3)c(=O)c3ccccc32)cc1OC` gave NF-kB expr up 0.99, STAT1 act 101, FLuc inh counter -4, APP 5UTR inh 0, FLuc act counter 1 and APP 5'UTR act 0.
`CC1(C)CC(=O)C2=C(C1)Nc1ccccc1NC2c1cccnc1` (configuration not stated) gave NF-kB expr up 1.2, FLuc inh counter 5 and FLuc act counter 0.9.
`O=C(N/N=C\c1cc(Br)ccc1O)c1ccc(S(=O)(=O)N2CCCCC2)cc1` gave NF-kB expr up 0.82, STAT1 act 99, FLuc inh counter -6, APP 5UTR inh 69*, FLuc act counter 1.1 and APP 5'UTR act -69.
For COc1cc(NC(=O)C(C)C)ccc1NC(=O)c1ccco1 the results were NF-kB expr up 2.6, STAT1 act 134*, FLuc inh counter 35, APP 5UTR inh -91, FLuc act counter 0.6 and APP 5'UTR act 91.
`Cc1ccc(Cc2cnc(NC(=O)c3ccco3)s2)cc1` gave NF-kB expr up 7.4*, STAT1 act 117, FLuc inh counter 44, APP 5UTR inh -128, FLuc act counter 0.6 and APP 5'UTR act 128.
Screening O=C(Nc1ccc(CSc2ccccc2)cc1)c1ccccc1 returned NF-kB expr up 1.1, STAT1 act 113, FLuc inh counter -2, APP 5UTR inh -6, FLuc act counter 1 and APP 5'UTR act 6.
Screening CCOC(=O)c1[nH]c2ccccc2c1NC(=S)Nc1cccc(C)c1 returned NF-kB expr up 1.1, STAT1 act 98, FLuc inh counter -9, APP 5UTR inh -12, FLuc act counter 1.1 and APP 5'UTR act 12.
For COc1ccc(/C(N)=N/OC(=O)CSc2ccccc2)cc1OC the results were NF-kB expr up 2.8, STAT1 act 145*, FLuc inh counter -6, APP 5UTR inh -42, FLuc act counter 1.1 and APP 5'UTR act 42.
Screening Cc1cc(C(=O)CSc2nnc(N)s2)c(C)n1Cc1ccco1 returned NF-kB expr up 4.1*, STAT1 act 85, FLuc inh counter 80*, APP 5UTR inh -235, FLuc act counter 0.2 and APP 5'UTR act 235*.
Screening Nc1[nH]c(N=NC(=O)c2ccc(F)cc2)c2ccccc12 returned NF-kB expr up 1.3, STAT1 act 107, FLuc inh counter 55*, APP 5UTR inh -59, FLuc act counter 0.4 and APP 5'UTR act 59.
For Cc1ccc(NC(=O)C2CC(=O)Nc3nncn32)cc1 (configuration not stated) the results were NF-kB expr up 1.2, STAT1 act 96, FLuc inh counter -1, APP 5UTR inh -16, FLuc act counter 1 and APP 5'UTR act 16.
CC(=O)c1c(C)[nH]c(C(=O)NCCC2=CCCCC2)c1C was read as NF-kB expr up 3.5*, STAT1 act 134*, FLuc inh counter -2, APP 5UTR inh -93, FLuc act counter 1 and APP 5'UTR act 93.
CC(C)C(=O)N1CCN(c2ccc(NC(=O)c3ccc([N+](=O)[O-])o3)cc2)CC1 was read as NF-kB expr up 0.32, STAT1 act 141*, FLuc inh counter 1, APP 5UTR inh 57*, FLuc act counter 1 and APP 5'UTR act -57.
`COc1cc(SC)ccc1C(=O)Nc1ccccc1` gave NF-kB expr up 3.7*, STAT1 act 135*, FLuc inh counter -3, APP 5UTR inh -58, FLuc act counter 1 and APP 5'UTR act 58.
